Most compounds without a hit are left out; they make up all but 1.2% or so of the library.
HCV NS3 hel inh – blocks Hepatitis C virus NS3 helicase unwinding; 290,000 compounds, 0.56% hits; AID 1800; NS3 helicase DNA unwinding, Cy5 molecular beacon fluorescence; inhibition, % at 10.9 µM;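 active means inhibition above the mean of all tested compounds plus 3 SD, set per campaign, cut at about 35% in these data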;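 further: 0% = DMSO wells and 100% = thioflavine S control wells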
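Assay system – hepatitis C virus NS3 helicase domain fragment enzyme · Buffer or medium – MOPS pH 6.5, MgCl2, DTT, Tween20, BSA · Reagent – Cy5/quencher beacon DNA duplex and ATP to start · Compound – single 10.9 µM dose · Timing – 1 h at 25 °C · Technique – Cy5 beacon fluorescence read at start and 1 h · Measure – % inhibition of unwinding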
core dimer inh – HCV core protein dimerization inhibition; TR-FRET GST/Flag-core106 dimerization, 1536-well; inhibition, % at 5 µM; 300,000 compounds, 0.33% hits;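 active means inhibition above the mean of all tested compounds plus 3 SD, set per screening campaign, cut at about 45% in these data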
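Assay system: tagged HCV core106 pair (GST and Flag); medium: KF-containing HEPES buffer, pH 7.45, DTT, CHAPS, BSA; also added: Eu donor and XL665 acceptor anti-tag antibodies; dosing: 5 µM single dose; timing: compound-protein-antibody incubation 4 h at 22.5 °C; signal: TR-FRET 671 and 617 nm emission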
ZTA counter – blocks Epstein-Barr virus ZTA, an EBNA-1 counter-screen | ZTA-DNA binding, fluorescence polarization | 320,000 compounds, 0.15% hits | inhibition, % at 11 µM; in the data active means inhibition above about 33%
Target sequence (P03206 whole entry, looked up): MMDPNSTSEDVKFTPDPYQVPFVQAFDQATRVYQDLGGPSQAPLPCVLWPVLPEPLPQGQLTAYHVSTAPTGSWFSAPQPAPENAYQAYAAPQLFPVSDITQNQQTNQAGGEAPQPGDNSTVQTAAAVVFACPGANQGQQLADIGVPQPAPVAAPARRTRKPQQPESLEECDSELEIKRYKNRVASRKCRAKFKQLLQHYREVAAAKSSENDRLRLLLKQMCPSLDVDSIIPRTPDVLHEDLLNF
EBNA-1 inh – blocks EBNA-1 binding to DNA; EBNA-1 DNA binding, fluorescence polarization; inhibition, % at 14.8 µM; 300,000 compounds, 0.34% hits; AID 1950; in the data active means inhibition above about 28%
ZTA inh confirm – confirmation of Epstein-Barr virus ZTA DNA binding inhibitors; shares compounds with ZTA counter; Zta-ZRE DNA binding, fluorescence polarization; inhibition, % at 11.1 µM; 320 compounds, 30% hits; AID 2361;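 active means mean inhibition across triplicate runs above the hit threshold derived for the original primary screen, cut at about 33% in these data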;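 further: 0% = Zta with DMSO and 100% = wells lacking Zta protein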
EBNA-1 counter – blocks EBNA-1 DNA binding in ZTA counter-screen. inhibition, % at 14.8 µM. AID 2362. shares compounds with ZTA counter. fluorescence polarization. 320 tested, under 10 active; call rule not given here
The depositor's hits bear a star; x = no result given.

SMILES	HCV NS3 hel inh	core dimer inh	ZTA counter	EBNA-1 inh	ZTA inh confirm	EBNA-1 counter
CCC[C@@H](O)c1cc2cc(OC)c(OC)cc2c(=O)o1	x	x	5	x	x	x
Cc1nn(CC(=O)NCc2ccccc2)c(=O)c2ccccc12	-2	-4	-1	-5	x	x
NC(Cc1c[nH]c2ccccc12)C(=O)Nc1ccccc1 (stereo not drawn)	x	-1	8	-1	x	x
COc1ccc(NS(=O)(=O)c2cc(NC(=O)c3ccc(=O)[nH]n3)ccc2C)cc1	x	x	9	x	x	x
O=C(Nc1cccc(/C=C/c2ccccn2)c1)c1ccc(-n2cncn2)c([N+](=O)[O-])c1	x	-2	-12	8	x	x
COCCCN(C(=O)c1cc2c(s1)CCCCC2)c1c(N)n(Cc2ccccc2)c(=O)[nH]c1=O	x	5	162*	12	15	0
N#Cc1ccc(NCC(=O)Nc2ccc(S(=O)(=O)N3CCCCC3)cc2)cc1	x	x	-8	x	x	x
Cc1nc2c(-c3ccc(F)cc3)cnn2c(N)c1-c1ccc(F)cc1	-26	-2	38*	-1	-2	-12
Cc1cc(NC(=O)CSc2ccc(Cl)cc2)no1	2	-1	-12	-2	x	x
Cc1ccc(NC(=O)C2COc3ccccc3O2)cc1S(=O)(=O)N1CCCCC1 (stereo not drawn)	x	x	-8	x	x	x
C/C(=N\Nc1ccc(F)cc1F)c1ccc(N2CCOCC2)cc1	2	-2	3	-7	x	x
CN(C(=O)c1cccc(C#N)c1)c1nnc(C2CCCO2)s1 (stereo not drawn)	-12	-6	110*	-2	4	1
COc1cccc(-n2cc(C(=O)NC(C)C)c3ccccc3c2=O)c1	-1	3	155*	-7	4	3
CCOC(=O)C1CCN(Cc2cc(=O)n3c(-c4ccccc4)csc3n2)CC1	0	35	-4	2	x	x
O=C(NCCc1ccc(OC(F)F)cc1)C1CC(=O)N(c2ccc3c(c2)OCCO3)C1 (stereo not drawn)	x	x	-4	x	x	x
C#CCOCCOCCOCCNc1nc(N2CCN(C(=O)CCCCCCCCCCNC(=O)[C@H](CCCCN)n3cc(CCO)nn3)CC2)nc(N2CCN(C(=O)CCCCCCCCCCNC(=O)[C@H](CCCCN)n3cc(C[C@@H](C)CC)nn3)CC2)n1	x	15	55*	13	81*	7
C=CCn1c(SCc2nc3sc(C(=O)O)c(C)c3c(=O)[nH]2)nnc1-c1ccc(C(C)(C)C)cc1	16	11	7	-2	x	x
COc1ccc(CCNC(=O)C2c3ccccc3C(=O)N2CCC(C)C)cc1OC (stereo not drawn)	3	-2	75*	-18	-6	5
Nc1ccc(N2CCOCC2)c2nonc12	5	-10	55*	-3	2	7
C#CCOCCOCCOCCNc1nc(N2CCN(C(=O)CCCCCCCCCCNC(=O)[C@H](CCCCN)n3cc(C)nn3)CC2)nc(N2CCN(C(=O)CCCCCCCCCCNC(=O)[C@H](CCCN=C(N)N)n3cc(C[C@@H](C)CC)nn3)CC2)n1	x	-14	51*	-2	47*	-3
CCc1ccc2nc(Nc3ccc(OC)cc3OC)c(C#N)cc2c1	-4	7	-13	-6	x	x
CCOC(=O)CN1C(=O)S/C(=C/c2ccco2)C1=O	3	6	5	6	x	x
COC(=O)Cc1cn(-c2ncc(C(F)(F)F)cc2Cl)c2ccccc12	0	-1	11	-3	x	x
O=C(CCCCCN1C(=O)CCC1=O)Nc1ccc2c(c1)OCCO2	4	-2	34*	-12	1	-1
CCCN(CCC)C(=O)COc1cc(=O)n(CC)c2ccccc12	0	-6	118*	0	-3	-3
SMILES	HCV NS3 hel inh	core dimer inh	ZTA counter	EBNA-1 inh	ZTA inh confirm	EBNA-1 counter
Cn1c2ccccc2c(=O)n2c(=O)c3ccccc3cc12	1	21	43*	-2	33*	-7
O=C(c1cc2c(s1)CCCC2)N1CCN(Cc2ccc3c(c2)OCO3)CC1	-24	11	2	6	x	x
Cc1nn(CC(C)C)c(Cl)c1C(=O)N(c1ccc(Cl)cc1F)S(C)(=O)=O	-11	-10	-23	-3	x	x
Clc1cccc(Cl)c1/C=C/c1ccn[nH]1	-5	0	14	6	x	x
CC(C(=O)OCC(=O)c1ccc(Br)cc1)N1C(=O)C2C3C=CC(C3)C2C1=O (stereo not drawn)	-1	1	36*	-2	-8	-6
CC1CCCC(NC(=O)COC(=O)c2cccc(S(=O)(=O)N3CCCCC3)c2)C1C (stereo not drawn)	x	x	41*	x	0	8
Cc1ccc(-n2nc(C(=O)NCc3ccco3)c3c4ccccc4n(C)c3c2=O)cc1	-1	47*	45*	15	1	22
COc1ccc2nc(SCC(=O)Nc3cc(C)on3)c(C#N)cc2c1	6	-236	50*	-6	11	6
COc1cc(/C=C/C(=O)/C=C(O)/C=C/c2ccc(O)c(OC)c2)ccc1O	x	x	34*	x	14	-8
